In ChEMBL document CHEMBL2176883, “Aminopiperidine sulfonamide Cav2.2 channel inhibitors for the treatment of chronic pain” (J Med Chem, 2012):

Experiments:
[1] = target: T1, Voltage-dependent N-type calcium channel subunit alpha-1B (Homo sapiens, UniProt Q00975); assay: Inhibition of Cav2.2 expressed HEK293 cells assessed as inhibition of calcium flux at 1 uM by FLIPR assay; type: cell-based
Procedure, shortened: (§1)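 Calcium influx was read with a calcium-sensitive dye on FLIPR Tetra in CBK cells expressing α1B-1, α2-δ and β3a with Kir2.3. Cells were preincubated with compound in 30 mM K+, then channels were opened by 1:1 addition of 140 mM K+ solution. Compounds were screened at 1 μM, then titrated over 10 points (0.001–30 μM) in quadruplicate, mean ± SD. Values are averages of n ≥ 3.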
Target sequence in this assay (Q00975 whole entry, looked up): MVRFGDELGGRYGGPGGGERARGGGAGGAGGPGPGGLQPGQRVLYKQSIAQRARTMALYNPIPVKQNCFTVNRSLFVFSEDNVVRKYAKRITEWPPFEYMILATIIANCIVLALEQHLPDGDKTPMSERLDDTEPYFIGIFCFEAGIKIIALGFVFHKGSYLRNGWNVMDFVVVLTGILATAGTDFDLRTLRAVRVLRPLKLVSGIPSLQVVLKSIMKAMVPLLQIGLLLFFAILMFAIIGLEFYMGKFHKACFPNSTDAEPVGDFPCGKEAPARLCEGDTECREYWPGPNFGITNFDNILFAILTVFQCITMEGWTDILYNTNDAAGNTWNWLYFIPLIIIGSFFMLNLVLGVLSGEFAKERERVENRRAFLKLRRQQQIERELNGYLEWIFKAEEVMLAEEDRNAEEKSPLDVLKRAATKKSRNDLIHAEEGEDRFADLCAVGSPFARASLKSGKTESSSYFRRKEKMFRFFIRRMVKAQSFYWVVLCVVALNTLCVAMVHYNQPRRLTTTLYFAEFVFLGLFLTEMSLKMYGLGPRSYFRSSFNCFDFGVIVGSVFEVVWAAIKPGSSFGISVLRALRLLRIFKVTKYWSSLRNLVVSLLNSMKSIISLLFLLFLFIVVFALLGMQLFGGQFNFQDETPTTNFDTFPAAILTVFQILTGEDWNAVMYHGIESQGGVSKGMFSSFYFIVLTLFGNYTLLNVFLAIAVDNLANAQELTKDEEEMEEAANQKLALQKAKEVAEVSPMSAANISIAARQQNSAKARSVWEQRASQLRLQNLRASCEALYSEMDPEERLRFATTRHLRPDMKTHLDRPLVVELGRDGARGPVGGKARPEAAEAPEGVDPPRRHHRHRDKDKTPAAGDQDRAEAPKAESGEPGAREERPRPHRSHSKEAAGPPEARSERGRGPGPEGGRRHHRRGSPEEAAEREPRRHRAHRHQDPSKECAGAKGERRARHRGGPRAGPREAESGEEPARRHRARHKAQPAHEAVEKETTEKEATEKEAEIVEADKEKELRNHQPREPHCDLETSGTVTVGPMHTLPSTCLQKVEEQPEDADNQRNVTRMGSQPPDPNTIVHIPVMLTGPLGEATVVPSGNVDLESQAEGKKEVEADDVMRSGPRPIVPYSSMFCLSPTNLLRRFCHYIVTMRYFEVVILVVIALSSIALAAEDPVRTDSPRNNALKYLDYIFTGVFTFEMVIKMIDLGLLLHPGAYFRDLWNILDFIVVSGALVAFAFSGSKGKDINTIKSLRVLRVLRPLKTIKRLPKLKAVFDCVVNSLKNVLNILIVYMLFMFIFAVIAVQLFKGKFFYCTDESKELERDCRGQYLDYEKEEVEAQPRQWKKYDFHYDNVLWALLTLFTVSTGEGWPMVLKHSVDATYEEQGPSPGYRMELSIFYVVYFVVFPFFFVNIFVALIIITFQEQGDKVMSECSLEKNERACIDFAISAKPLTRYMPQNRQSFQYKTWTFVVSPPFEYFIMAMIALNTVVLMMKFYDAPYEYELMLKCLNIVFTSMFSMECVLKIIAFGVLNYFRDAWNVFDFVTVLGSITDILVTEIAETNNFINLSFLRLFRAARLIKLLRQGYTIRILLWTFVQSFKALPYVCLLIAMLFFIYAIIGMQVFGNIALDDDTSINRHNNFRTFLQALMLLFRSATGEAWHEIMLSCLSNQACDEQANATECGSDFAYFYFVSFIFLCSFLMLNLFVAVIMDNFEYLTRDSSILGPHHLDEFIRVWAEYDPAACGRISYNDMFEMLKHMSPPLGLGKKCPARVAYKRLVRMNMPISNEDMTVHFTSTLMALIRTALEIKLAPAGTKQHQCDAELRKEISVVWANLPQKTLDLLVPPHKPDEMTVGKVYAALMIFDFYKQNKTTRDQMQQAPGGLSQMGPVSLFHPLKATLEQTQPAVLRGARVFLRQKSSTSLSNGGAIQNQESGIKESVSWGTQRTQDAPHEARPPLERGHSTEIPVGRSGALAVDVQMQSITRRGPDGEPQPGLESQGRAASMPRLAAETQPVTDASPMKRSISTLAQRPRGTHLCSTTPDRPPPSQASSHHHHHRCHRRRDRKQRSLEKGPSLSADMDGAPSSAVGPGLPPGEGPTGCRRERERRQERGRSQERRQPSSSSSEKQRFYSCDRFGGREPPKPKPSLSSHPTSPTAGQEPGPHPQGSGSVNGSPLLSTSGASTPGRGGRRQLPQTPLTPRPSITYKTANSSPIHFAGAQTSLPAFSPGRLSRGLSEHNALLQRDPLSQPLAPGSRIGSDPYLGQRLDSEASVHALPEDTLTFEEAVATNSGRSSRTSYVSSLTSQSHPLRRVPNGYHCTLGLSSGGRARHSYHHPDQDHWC

[2] = target: T1, Voltage-dependent N-type calcium channel subunit alpha-1B; assay: Inhibition of Cav2.2 expressed HEK293 cells assessed as inhibition of calcium flux by FLIPR assay in presence of 30 mM of potassium; type: cell-based; procedure, shortened: as §1
Target sequence in this assay (Q00975 whole entry): as the sequence (Q00975 whole entry, looked up) above

hERG [3] = target: T2, hERG (Homo sapiens, UniProt Q12809); assay: Displacement of [35S]-MK-0499 from human ERG at 1 uM; details: probe [35S]-MK-0499
Procedure, shortened: (§2)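 hERG binding was measured as displacement of 35S-labeled MK-0499 at single test concentrations.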

Rattus norvegicus [4] = assay: Analgesic activity in rat SNL neuropathic pain model assessed as reversal of mechanical allodynia at 10 mg/kg, po after 1 hr; type: functional
Rattus norvegicus [5] = assay: Antinociceptive activity in rat assessed as reversal of complete Freund's adjuvant-induced pain at 30 mg/kg, po after 1 hr; type: functional
Procedure, shortened: (§3)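 In the rat CFA inflammatory pain model, compound was given orally at 30 mg/kg and allodynia was read at 1 and 3 h postdose. Average % reversal = (postdose − predose)/(preinjury − predose) for each rat, n = 6. Plasma exposure at 3 h was measured in satellite rats (n = 2).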

Rattus norvegicus [6] = assay: Analgesic activity in rat SNL neuropathic pain model assessed as reversal of mechanical allodynia at 10 mg/kg, po after 3 hrs; type: functional
Rattus norvegicus [7] = assay: Antinociceptive activity in rat assessed as reversal of complete Freund's adjuvant-induced pain at 30 mg/kg, po after 3 hrs; type: functional; procedure, shortened: as §3
[8] = Plasma concentration in rat SNL neuropathic pain model at 10 mg/kg, po after 3.5 hrs; type: ADME, organism-based; parameters: dose 10 mg/kg, route oral
[9] = target: T1, Voltage-dependent N-type calcium channel subunit alpha-1B; assay: Inhibition of Cav2.2 expressed HEK293 cells assessed as inhibition of calcium flux by FLIPR assay in presence of 4 mM of potassium; type: cell-based
Procedure, shortened: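 HEK-293-derived CBK cells coexpress α1B-1, α2-δ and β3a with Kir2.3. Compound was incubated in 4 mM K+ bath, holding about −90 mV. Ca2+ influx was read with a Ca-sensitive dye on FLIPR Tetra. Ten-point titrations ran 0.001–30 μM in quadruplicate, averaged ± SD to give IC50.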
Target sequence in this assay (Q00975 whole entry): as the sequence (Q00975 whole entry, looked up) above

Cav1.2 [10] = target: T3, Cav1.2 (Homo sapiens, UniProt Q13936); assay: Inhibition of Cav1.2 assessed as inhibition of calcium flux at 1 uM by cell based FLIPR assay
Procedure, shortened: (§4)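 Cav1.2 counterscreen using a related calcium-influx FLIPR assay, run as % inhibition at single concentrations or as a titration.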

Cav1.2 [11] = target: T3, Cav1.2; assay: Inhibition of Cav1.2 assessed as inhibition of calcium flux at 3 uM by cell based FLIPR assay; procedure, shortened: as §4
hERG [12] = target: T2, hERG; assay: Displacement of [35S]-MK-0499 from human ERG at 10 uM; details: probe [35S]-MK-0499; procedure, shortened: as §2

T2 sequence (Q12809 whole entry): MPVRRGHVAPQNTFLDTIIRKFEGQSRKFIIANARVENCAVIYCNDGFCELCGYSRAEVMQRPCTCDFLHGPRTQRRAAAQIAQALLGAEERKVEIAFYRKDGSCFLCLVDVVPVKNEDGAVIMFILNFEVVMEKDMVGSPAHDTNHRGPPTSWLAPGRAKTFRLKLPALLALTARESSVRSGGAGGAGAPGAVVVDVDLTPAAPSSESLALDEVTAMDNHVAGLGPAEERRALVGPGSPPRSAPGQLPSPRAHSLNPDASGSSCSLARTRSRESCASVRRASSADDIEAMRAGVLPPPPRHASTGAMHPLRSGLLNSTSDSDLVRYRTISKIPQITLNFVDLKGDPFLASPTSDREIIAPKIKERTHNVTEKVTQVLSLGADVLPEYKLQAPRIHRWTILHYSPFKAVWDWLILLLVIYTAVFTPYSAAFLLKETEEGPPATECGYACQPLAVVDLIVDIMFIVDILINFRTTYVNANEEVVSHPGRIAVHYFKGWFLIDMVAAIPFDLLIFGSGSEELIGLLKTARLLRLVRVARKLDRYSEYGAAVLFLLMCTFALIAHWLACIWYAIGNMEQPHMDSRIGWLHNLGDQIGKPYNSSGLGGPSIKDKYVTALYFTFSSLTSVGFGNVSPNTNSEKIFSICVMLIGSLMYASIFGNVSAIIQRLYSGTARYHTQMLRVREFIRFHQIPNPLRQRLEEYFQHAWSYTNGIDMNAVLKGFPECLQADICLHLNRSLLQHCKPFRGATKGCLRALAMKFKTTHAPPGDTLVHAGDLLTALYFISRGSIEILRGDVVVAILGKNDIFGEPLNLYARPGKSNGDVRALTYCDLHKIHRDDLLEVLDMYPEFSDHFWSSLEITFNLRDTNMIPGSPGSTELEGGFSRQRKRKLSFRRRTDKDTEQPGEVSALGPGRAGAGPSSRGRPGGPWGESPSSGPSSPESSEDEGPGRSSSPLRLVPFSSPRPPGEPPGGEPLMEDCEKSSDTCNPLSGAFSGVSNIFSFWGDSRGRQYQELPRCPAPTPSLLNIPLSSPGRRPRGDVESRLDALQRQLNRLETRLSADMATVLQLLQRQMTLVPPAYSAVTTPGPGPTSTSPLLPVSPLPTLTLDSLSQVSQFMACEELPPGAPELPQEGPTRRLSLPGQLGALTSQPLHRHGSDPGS

Compound: CS(=O)(=O)c1ccc(F)cc1C(=O)N1CCC(N(C2CC2)S(=O)(=O)c2ccc(OC(F)(F)F)cc2)CC1
- inhibition [1]: 0%

Compound: COc1cccc(OC)c1CN1CCC(N(C2CC2)S(=O)(=O)c2cccc(C(F)(F)F)c2)CC1
- IC50 [2]: 60 nM
- inhibition at 1 µM (hERG [3]): 70%

Compound: CS(=O)(=O)c1cccc(C(=O)N2CCC(N(C3CC3)S(=O)(=O)c3cccc(C(F)(F)F)c3)CC2)c1
- inhibition [1]: 15%

Compound: CS(=O)(=O)c1ccc(C(=O)N2CCC(N(C3CC3)S(=O)(=O)c3cccc(C(F)(F)F)c3)CC2)cc1
- inhibition [1]: 52%

Compound: COc1ccc2cc([C@H](C)C(=O)O)ccc2c1 [NAPROXEN]
- Activity (Rattus norvegicus [4]): 47%

Compound: CS(=O)(=O)c1cccc(S(=O)(=O)N(C2CC2)C2CCN(C(=O)c3cc(F)ccc3S(C)(=O)=O)CC2)c1
- inhibition [1]: 0%

Compound: NS(=O)(=O)c1cccc(C(F)(F)F)c1
- Activity (Rattus norvegicus [5]): 53%
- Activity (Rattus norvegicus [6]): 36%
- Activity (Rattus norvegicus [7]): 44%
- concentration at 3.5 h [8]: 35.6 µM
- Activity (Rattus norvegicus [4]): 27%

Compound: C[C@@H](O)[C@@H]1NC(=O)[C@H](Cc2ccc(O)cc2)NC(=O)[C@@H]2C[C@@H](O)CN2C(=O)[C@H](CC(N)=O)NC(=O)[C@@H]2CSSC[C@@H]3NC(=O)[C@H](CO)NC(=O)[C@H](CO)NC(=O)CNC(=O)[C@@H]4C[C@@H](O)CN4C(=O)[C@H](CO)NC(=O)[C@H](CCCCN)NC(=O)[C@@H](N)CSSC[C@H](NC(=O)[C@H](CSSC[C@@H](C(=O)N[C@@H](Cc4ccc(O)cc4)C(N)=O)NC(=O)[C@H](CCCN=C(N)N)NC(=O)[C@H](CCCCN)NC1=O)NC(=O)[C@H](CC(N)=O)NC(=O)[C@H](Cc1ccc(O)cc1)NC(=O)[C@H](CO)NC(=O)[C@H]([C@@H](C)O)NC(=O)[C@@H]1C[C@@H](O)CN1C(=O)[C@H](CO)NC3=O)C(=O)N[C@@H](CCCN=C(N)N)C(=O)N[C@@H](CO)C(=O)N2
- IC50 [2]: 40 nM
- IC50 [9]: 20 nM

Compound: CS(=O)(=O)c1ccc(F)cc1C(=O)N1CCC(N(C2CC2)S(=O)(=O)c2ccccc2C(F)(F)F)CC1
- inhibition [1]: 17%

Compound: O=C(c1ccccc1)N1CCC(N(C2CC2)S(=O)(=O)c2cccc(C(F)(F)F)c2)CC1
- inhibition [1]: 42%

Compound: CS(=O)(=O)c1ccc(F)cc1C(=O)N1CCC(N(C2CC2)S(=O)(=O)c2cccc(OC(F)(F)F)c2)CC1
- IC50 [2]: 1100 nM

Compound: O=C(c1cccc(OC(F)(F)F)c1)N1CCC(N(C2CC2)S(=O)(=O)c2cccc(C(F)(F)F)c2)CC1
- inhibition at 1 µM (Cav1.2 [10]): 60%
- IC50 [2]: 370 nM
- inhibition at 3 µM (Cav1.2 [11]): 78%
- inhibition at 10 µM (hERG [12]): 72%
- inhibition at 1 µM (hERG [3]): 4%

Compound: COC(=O)c1cccc(C(=O)N2CCC(N(C3CC3)S(=O)(=O)c3cccc(C(F)(F)F)c3)CC2)c1
- IC50 [2]: 380 nM
- inhibition at 10 µM (hERG [12]): 66%
- inhibition at 1 µM (hERG [3]): 2.4%
